High-throughput results from PubChem BioAssay.
C2C12 statin: suppressors of simvastatin-induced myotoxicity in C2C12 myotubes; ATP luminescence, 48 h; scaled: DMSO 0, geranylgeraniol control 100; AID 602340; 0.78% of 330,000 active; rescue of ATP level, % at 7.49 µM;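 active = mean ATP rescue above about 67%, or every replicate alone reaching that limit, limit read from the data, passing the limit was not always enough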;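 also: myotubes were challenged with 10 µM simvastatin during compound exposure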
Cneo AK release: Cryptococcus neoformans lysis via adenylate kinase release; lysis activity, % at 15 µM; C. neoformans lysis, adenylate kinase release luminescence, 4 h; normalised: neutral wells 0, clomiphene wells 100; AID 651654; 0.2% of 360,000 active;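 active = mean lysis activity across replicates of at least 80%, whatever share of replicates individually reach that level; inactive = mean lysis activity below 80%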
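Assay system: Cryptococcus neoformans yeast cells / Dosing: single-point compound dose / Timing: 4 h at 37 °C static, read 1 h later / Measured by: luminescence of released adenylate kinase using an AK detection reagent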
SUMO Mot1 rescue: inhibitors of SUMOylation pathway: yeast Mot1-301 growth rescue; growth rescue, % at 18.8 µM; S. cerevisiae Mot1-301 growth rescue, ATP luminescence, 38.5C; percent above DMSO median, 100 means doubled; AID 2716; 1% of 320,000 active;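 active = every valid replicate shows activation above 250% relative to neutral control wells; inactive = the rest, any valid replicate at or below 250%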;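 also: OY570 slx delta 5 strain wells were the positive control but not used for scaling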
Efflux pump mplx: inhibitors of Candida antifungal efflux pumps expressed in yeast | S. cerevisiae Candida pump triplex, Nile Red efflux | inhibition, % at 10 µM | 0.44% of 330,000 active;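 active = plate passing quality check with inhibition over a set limit, or well fluorescence over plate mean plus 4 SD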;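 also: Nile Red retained in pooled yeast measured as flow cytometry median fluorescence; 0% = buffer negative control and 100% = Enniatin B positive control; higher means more Nile Red kept so more efflux inhibition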
Active calls of the source: *; . = no result shown; ! = not confirmed by another sample. Shown are actives, neighbours in structure and some others; about 1.8% of the full set was active somewhere.

SMILES	C2C12 statin	Cneo AK release	SUMO Mot1 rescue	Efflux pump mplx
CC1CN/C(=C\C(=O)c2ccc(Cl)cc2)C(=O)N1 (stereo not given)	88*	-4	126	0
CCn1cc(CN2CCCC(C(=O)Nc3cccc(-n4cccn4)c3)C2)cn1 (stereo not given)	-3	1	.	.
COc1ccc(S(=O)(=O)Nc2ccc3c(c2)C(=O)N([C@@H](C)CO)C[C@@H](C)[C@@H](CN(C)Cc2ccc4c(c2)OCO4)OCCCC[C@H](C)O3)cc1	90*	2	.	.
N#Cc1ccc(Oc2ccc(/C=N/O)cn2)cc1	122*	-2	4	0
C=CCc1ccc(OCCCCCN2CCOCC2)c(OC)c1	.	.	276*	0
O=C(NCc1nnc(SCC(=O)N2CCN(c3ccccc3)CC2)o1)c1ccccc1	2	4	-13	0
C(=Nn1cnnc1)c1ccc2c(c1)CCC2	7	82*	.	.
O=C(NCc1ccco1)C(c1cccnc1)N(C(=O)Cn1nnc2ccccc21)c1ccccc1 (stereo not given)	.	0	-16	0
COc1cccc(S(=O)(=O)N2CCCCN3[C@@H](CO)[C@@H](c4ccc(C#CCC(C)C)cc4)[C@@H]3C2)c1	7	84*	.	.
O=C(NCc1ccco1)C(c1ccccc1)N(C(=O)Cc1cccs1)c1ccccc1F (stereo not given)	98*	-2	-15	0
O=C(NC1CCCc2ccccc21)c1cc(F)cc(F)c1 (stereo not given)	11	0	-7	0
O=C(CN1CCN(c2ccccc2)CC1)NC(=O)NCc1ccccc1	5	0	-9	0
O=C(C[C@@H]1CC[C@H]2[C@@H](COC[C@@H](O)CN2C(=O)Nc2ccc(Cl)cc2)O1)NCCc1ccncc1	-23	100*	.	.
CCOc1ccc(N(CC(=O)NCc2ccco2)S(=O)(=O)c2ccc(OC)c(OC)c2)cc1	108*	5	-7	0
Cc1ccc(N2CCN(C(=O)c3ccccc3Br)CC2)c(C)c1	81*	1	-11	0
Clc1ccc(-c2nnnn2-c2ccc(Cl)cc2)cc1	.	-1	29	0
Fc1ccccc1NC(=S)NCCc1ccccc1	156*	12	4	0
CCOC(=O)C(Cc1ccccc1)C(=O)Nc1nccs1 (stereo not given)	99*	2	31	0
CCOC(=O)c1c(NC(=O)CN2CCOCC2)sc2c1CCCC2	.	0	-1	0
Cc1cc(C)cc(NC(=O)CC23CC4CC(C2)CC(n2nnc(C)n2)(C4)C3)c1	.	0	-2	0
CNC(=O)c1ccccc1S(=O)(=O)c1ccccc1C#N	101*	-4	-14	0
O=C(CN1C(=O)COc2ccccc21)NCCN1CCOCC1	-23	7	411	0
C[C@@H]1CN([C@H](C)CO)C(=O)Cc2cc(NC(=O)Nc3cccc4ccccc34)ccc2O[C@H]1CN(C)CC1CCCCC1	75*	4	.	.
O=C(c1ccccc1)c1nn(-c2ccccc2)c(=O)cc1C(F)(F)F	19	-2	92	0
O=C(Oc1ccccc1/C=C\C(=O)c1cc2ccccc2o1)c1cccc(F)c1	.	.	-18	0
SMILES	C2C12 statin	Cneo AK release	SUMO Mot1 rescue	Efflux pump mplx
C/C=N/NC(=O)c1cc(Br)ccc1O	.	.	572	0
CCN1CCN(c2ccc(NC(=O)Cc3ccccc3)cc2)CC1	105*	-2	226	0
CSCCC(NC(N)=O)C(=O)NCC1CCCCC1 (stereo not given)	127*	2	755	0
CC(C(O)c1ccc(O)cc1)N1CCC(Cc2ccccc2)CC1 (stereo not given)	-6	-4	333*!	0
C[C@@H]1CN([C@H](C)CO)C(=O)Cc2cc(NC(=O)Cc3cn(C)c4ccccc34)ccc2O[C@H]1CN(C)Cc1ccc2c(c1)OCO2	79*	-2	.	.
O=C(NC(=S)Nc1ccccc1Cl)c1ccco1	-35	-4	355*	0
COc1ccc2cc(C)c(SCC(=O)Nc3cc(C)on3)nc2c1	-2	-1	8	0
CCOC(=O)[C@H]1[C@H]2COc3ccccc3[C@@H]2N2C(=O)c3ccc(Cl)cc3NC(=O)[C@@]12C	5	-3	26	.
Cc1cccc(OCCCN2CCCCCC2)c1	-4	4	34	0
C/C(=N\NC(=O)c1ccccc1F)c1cccc(NC(=O)c2ccccc2)c1	.	5	1	0
OCCOc1ccc(C2=NCCO2)cc1	9	0	-9	0
C[C@H]1CN([C@@H](C)CO)C(=O)c2cc(NC(=O)C3CC3)ccc2O[C@@H]1CN(C)CC1CCCCC1	81*	-1	.	.
Cc1ccc(OCc2cc(C(=O)NCCc3cccnc3)no2)cc1C	10	0	.	0
CCOC(=O)[C@H]1[C@H]2COc3ccc(Cl)cc3[C@@H]2N2C(=O)c3ccccc3NC(=O)[C@@]12C	135*	-2	24	.
O=C(C[C@@H]1CC[C@H]2[C@@H](COC[C@H](O)CN2C(=O)Nc2ccc(Cl)cc2)O1)NCc1ccncn1	-3	-4	.	.
COC(=O)C1=C(C)NC(C)=C(C(=O)OC)C1C(=O)OCC(=O)Nc1ccc(C(C)=O)cc1	.	.	39	0
CSc1nc(Sc2ccc(Cl)cc2)c2ccccc2n1	146*	-2	-10	0
CCCNC(=O)N(C)C[C@@H]1Oc2ncc(C#CC3CCCCC3)cc2C(=O)N([C@H](C)CO)C[C@@H]1C	-2	106*	.	.
O=C(Nc1cccc(S(=O)(=O)N2CCCC2)c1)c1cccc(OC(F)F)c1	.	.	353*	0
CC1CC(C)CN(C(=O)CN(C)S(=O)(=O)c2ccc3c(c2)c(=O)n(C)c(=O)n3C)C1 (stereo not given)	.	.	25	0
CCOCC(=O)Nc1nc2ccc(C)cc2s1	.	-2	8	0
C/C(=C\C(=O)C(F)(F)F)Nc1ccc(C)cc1	.	.	-18	0
CC(C)c1ccc(NC(=O)C2CC(=O)N=C(N)S2)cc1 (stereo not given)	138*	7	2	0
CC1(Cc2cccc(F)c2)C(=O)Nc2ccc(S(=O)(=O)NC3CCCCC3)cc21 (stereo not given)	164*	1	.	.
